Data as given in ChEMBL document CHEMBL1124104, “(Acyloxy)benzophenones and (acyloxy)-4-pyrones. A new class of inhibitors of human neutrophil elastase” (J Med Chem, 1988).

How the values were obtained:
[1] = Inhibitory activity against Hog pancreatic elastase; IA = Inactive at 1e-5M; parameters: species or system Sus scrofa
[2] = Inhibitory activity against pancreatic elastase; IA = Inactive at 1e-5M
[3] = biological target: T1, Neutrophil elastase (Homo sapiens) (UniProt P08246); conditions: 3 uM
T1 sequence (whole entry): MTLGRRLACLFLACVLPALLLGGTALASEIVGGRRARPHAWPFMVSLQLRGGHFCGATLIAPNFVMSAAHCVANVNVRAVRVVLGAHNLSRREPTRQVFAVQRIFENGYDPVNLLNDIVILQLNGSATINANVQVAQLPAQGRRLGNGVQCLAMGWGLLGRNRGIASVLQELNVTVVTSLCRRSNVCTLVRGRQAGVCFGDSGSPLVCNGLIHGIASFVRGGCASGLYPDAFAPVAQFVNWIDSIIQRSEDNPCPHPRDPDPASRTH

[4] = biological target: T1, Neutrophil elastase (Homo sapiens); conditions: 2 uM
[5] = biological target: T1, Neutrophil elastase (Homo sapiens); conditions: 3 uM; remark: listed apart in the source
[6] = Inhibitory activity against pancreatic elastase; IA = Inactive at 10e-6
[7] = biological target: T1, Neutrophil elastase (Homo sapiens); conditions: 2 uM; remark: listed apart in the source
[8] = biological target: T1, Neutrophil elastase (Homo sapiens); conditions: 1 uM
[9] = biological target: T1, Neutrophil elastase (Homo sapiens); conditions: 1 uM; remark: listed apart in the source
Neutrophil elastase [10] = biological target: T2, Neutrophil elastase (Homo sapiens, UniProt P08246); test: Binding affinity towards human leukocyte elastase at 10e-8 M
T2 sequence (P08246 whole entry): T1 sequence (whole entry)
Summary of the method: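 HLE activity followed as rise in absorbance at 410 nm from nitroanilide release; substrate (methoxysuccinyl)Ala-Ala-Pro-Val nitroanilide at 10⁻⁴ M. Run in 0.2 M Tris, pH 8.0, 30 °C. Inhibitors and substrate dissolved in DMSO, which made up 10% of the final medium. Enzyme titrated to give 0.12 OD unit/min per 10 mm path.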

Neutrophil elastase [11] = biological target: T2, Neutrophil elastase; test: Inhibitory activity against human leukocyte elastase at 10e-7 M
[12] = biological target: T1, Neutrophil elastase (Homo sapiens); conditions: 2 uM; remark: listed apart in the source
[13] = Inhibitory activity against Hog pancreatic elastase; IA = Inactive at 10e-6; parameters: species or system Sus scrofa
[14] = biological target: T1, Neutrophil elastase (Homo sapiens); conditions: 1 uM; remark: listed apart in the source
[15] = biological target: T1, Neutrophil elastase (Homo sapiens); conditions: 3 uM; remark: listed apart in the source

| IC50 [1] | IC50 [2] | inhibition [3] [%] | inhibition [4] [%] | inhibition [5] [%] | IC50 [6] | inhibition [7] [%] | inhibition [8] [%] | inhibition [9] [%] | Ki (Neutrophil elastase [10]) [nM] | IC50 (Neutrophil elastase [11]) [nM] | inhibition [12] [%] | IC50 [13] | inhibition [14] [%] | inhibition [15] [%] | SMILES |
| --- | --- | --- | --- | --- | --- | --- | --- | --- | --- | --- | --- | --- | --- | --- | --- |
| Not Active | Not Active | – | – | – | – | – | – | – | – | – | – | – | – | – | CC(C)(C)C(=O)Oc1ccc(C(=O)c2ccccc2)cc1 |
| – | – | 67 | 46 | 77 | Not Active | 42 | 28 | 34 | 71 | 120 | 62 | Not Active | 15 | 77 | CC(C)(C)C(=O)Oc1ccc(C(=O)c2ccc(OC(=O)C(C)(C)C)cc2)cc1 |
